Assay results reported in ChEMBL document CHEMBL1208778, “Synthesis and anti-cancer activity of chalcone linked imidazolones” (2010).
Active and inactive are the calls of the source. The calls are words filed in the database; no cut-off is given here.

Columns and labels:
Assay type in all cases: functional
[1] = system: SNB-75; test: Growth inhibition of human SNB75 cells
Procedure, shortened: (§1)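 Compounds that passed a preliminary screen were tested at five doses in the NCI (Bethesda) in vitro Anticancer Screen Program against a 53-line human tumour panel spanning leukemia, lung, colon, CNS, melanoma, ovarian, renal, prostate and breast. Growth inhibition is reported as GI50.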

[2] = Growth inhibition of human Hs 578T cells
Procedure, shortened: (§2)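 Five-dose testing was run within the NCI (Bethesda) in vitro Anticancer Screen Program on a panel of 53 human tumour cell lines from nine cancer types. Growth inhibition is reported as GI50.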

[3] = system: LOX IMVI; test: Growth inhibition of human LOXIMVI cells; procedure, shortened: as §2
[4] = system: NCI-H226; test: Growth inhibition of human NCI-H226 cells; procedure, shortened: as §2
[5] = system: PC-3; test: Growth inhibition of human PC3 cells; procedure, shortened: as §2
[6] = system: SNB-19; test: Growth inhibition of human SNB19 cells; procedure, shortened: as §1
[7] = Growth inhibition of human RPMI8266 cells; procedure, shortened: as §2
[8] = system: HCT-15; test: Growth inhibition of human HCT15 cells; procedure, shortened: as §2
[9] = system: CAKI-1; test: Growth inhibition of human Caki1 cells; procedure, shortened: as §2
[10] = system: A549; test: Growth inhibition of human A549 cells; procedure, shortened: as §2
[11] = system: M14; test: Growth inhibition of human M14 cells; procedure, shortened: as §2
[12] = system: SW-620; test: Growth inhibition of human SW620 cells; procedure, shortened: as §1
[13] = system: HCT-116; test: Growth inhibition of human HCT116 cells; procedure, shortened: as §2
[14] = system: HT-29; test: Growth inhibition of human HT-29 cells; procedure, shortened: as §2
[15] = system: NCI-H460; test: Growth inhibition of human NCI-H460 cells; procedure, shortened: as §2
[16] = system: T47D; test: Growth inhibition of human T47D cells; procedure, shortened: as §1
[17] = system: ACHN; test: Growth inhibition of human ACHN cells; procedure, shortened: as §2
[18] = system: TK-10; test: Growth inhibition of human TK10 cells; procedure, shortened: as §1
[19] = system: SF-268; test: Growth inhibition of human SF268 cells; procedure, shortened: as §2
[20] = system: SK-MEL-5; test: Growth inhibition of human SK-MEL-5 cells; procedure, shortened: as §2
[21] = system: UACC-257; test: Growth inhibition of human UACC257 cells; procedure, shortened: as §1
[22] = system: Malme-3M; test: Growth inhibition of human MALME-3M cells; procedure, shortened: as §2
[23] = system: KM12; test: Growth inhibition of human KM12 cells; procedure, shortened: as §2
[24] = system: MCF7; test: Cell cycle arrest in human MCF7 cells assessed as accumulation at G2/M phase at 30 uM after 24 hrs by FACS analysis
Procedure, shortened: (§3)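 MCF-7 cells were treated at 30 µM for 24 h alongside a DMSO control. Fractions in G0, G1, S and G2/M phases were measured by FACS, and values are means of three experiments.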

[25] = system: COLO 205; test: Growth inhibition of human COLO205 cells; procedure, shortened: as §2
[26] = system: HCC 2998; test: Growth inhibition of human HCC2998 cells; procedure, shortened: as §2
[27] = system: MDA-MB-231; test: Growth inhibition of human MDA-MB-231 cells; procedure, shortened: as §2
[28] = system: MDA-MB-435; test: Growth inhibition of human MDA-MB-435 cells; procedure, shortened: as §2
[29] = system: NCI-H322M; test: Growth inhibition of human NCI-H322M cells; procedure, shortened: as §2
[30] = system: MCF7; test: Cell cycle arrest in human MCF7 cells assessed as accumulation at G2/M phase at 10 uM after 24 hrs by FACS analysis
Procedure, shortened: (§4)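 MCF-7 breast carcinoma cells were exposed to 10 µM test compound for 24 h, with DMSO as the vehicle control. Cell-cycle distribution was read by FACS as the percentage of cells in G0, G1, S and G2/M.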

[31] = system: EKVX; test: Growth inhibition of human EKVX cells; procedure, shortened: as §2
[32] = system: NCI/ADR-RES; test: Growth inhibition of human NCI/ADR-RES cells; procedure, shortened: as §2
[33] = system: SF-295; test: Growth inhibition of human SF295 cells; procedure, shortened: as §2
[34] = system: OVCAR-4; test: Growth inhibition of human OVCAR4 cells; procedure, shortened: as §2
[35] = system: U-251; test: Growth inhibition of human U251 cells; procedure, shortened: as §1
[36] = system: SN12C; test: Growth inhibition of human SN12C cells; procedure, shortened: as §1
[37] = system: MCF7; test: Cell cycle arrest in human MCF7 cells assessed as accumulation at S phase at 30 uM after 24 hrs by FACS analysis; procedure, shortened: as §3
[38] = system: OVCAR-8; test: Growth inhibition of human OVCAR8 cells; procedure, shortened: as §2
[39] = system: OVCAR-5; test: Growth inhibition of human OVCAR5 cells; procedure, shortened: as §2
[40] = system: UACC-62; test: Growth inhibition of human UACC62 cells; procedure, shortened: as §1
[41] = system: OVCAR-3; test: Growth inhibition of human OVCAR-3 cells; procedure, shortened: as §2
[42] = system: HOP-62; test: Growth inhibition of human HOP62 cells; procedure, shortened: as §2
[43] = system: MCF7; test: Cell cycle arrest in human MCF7 cells assessed as accumulation at G1 phase at 10 uM after 24 hrs by FACS analysis; procedure, shortened: as §4
[44] = system: RXF 393; test: Growth inhibition of human RXF393 cells; procedure, shortened: as §2
[45] = system: NCI-H522; test: Growth inhibition of human NCI-H522 cells; procedure, shortened: as §2
[46] = system: MCF7; test: Cell cycle arrest in human MCF7 cells assessed as accumulation at S phase at 10 uM after 24 hrs by FACS analysis; procedure, shortened: as §4
[47] = system: MCF7; test: Cell cycle arrest in human MCF7 cells assessed as accumulation at G1 phase at 30 uM after 24 hrs by FACS analysis; procedure, shortened: as §3
[48] = system: SF-539; test: Growth inhibition of human SF539 cells; procedure, shortened: as §2
[49] = system: SK-OV-3; test: Growth inhibition of human SKOV3 cells; procedure, shortened: as §1
[50] = system: MCF7; test: Growth inhibition of human MCF7 cells; procedure, shortened: as §2
[51] = system: BT-549; test: Growth inhibition of human BT549 cells; procedure, shortened: as §2
[52] = system: MCF7; test: Cell cycle arrest in human MCF7 cells assessed as accumulation at G0 phase at 30 uM after 24 hrs by FACS analysis; procedure, shortened: as §3
[53] = system: NCI-H23; test: Growth inhibition of human NCI-H23 cells; procedure, shortened: as §2
[54] = system: SK-MEL-28; test: Growth inhibition of human SK-MEL-28 cells; procedure, shortened: as §2
[55] = system: 786-0; test: Growth inhibition of human 786-0 cells; procedure, shortened: as §2
[56] = system: K562; test: Growth inhibition of human K562 cells; procedure, shortened: as §2
[57] = system: MCF7; test: Cell cycle arrest in human MCF7 cells assessed as accumulation at G0 phase at 10 uM after 24 hrs by FACS analysis; procedure, shortened: as §4
[58] = system: A498; test: Growth inhibition of human A498 cells; procedure, shortened: as §2
[59] = system: SK-MEL-2; test: Growth inhibition of human SK-MEL-2 cells; procedure, shortened: as §2
[60] = system: HOP-92; test: Growth inhibition of human HOP92 cells; procedure, shortened: as §2
[61] = system: UO-31; test: Growth inhibition of human UO31 cells; procedure, shortened: as §1

## COc1ccc(-c2cn(-c3cccc(C(=O)/C=C/c4ccc(O)c(OC)c4)c3)c(=O)[nH]2)cc1
[1]
  GI50: 4.73 µM
[2]
  GI50: 4.25 µM
[3]
  GI50: 2.44 µM
[4]
  GI50: 4.1 µM
[5]
  GI50: 3.05 µM
[6]
  GI50: 5.84 µM
[7]
  GI50: 1.35 µM
[8]
  GI50: 3.15 µM
[9]
  GI50: 4.99 µM
[10]
  GI50: 4.14 µM
[11]
  GI50: 5.14 µM
[12]
  GI50: 2.5 µM
[13]
  GI50: 1.93 µM
[14]
  GI50: 3.84 µM
[15]
  GI50: 3.23 µM
[16]
  GI50: 3.6 µM
[17]
  GI50: 3.4 µM
[18]
  GI50: 6.08 µM
[19]
  GI50: 3.4 µM
[20]
  GI50: 2.63 µM
[21]
  GI50: 13.3 µM
[22]
  GI50: 4.42 µM
[23]
  GI50: 1.77 µM
[24]
  Activity: 9%
[25]
  GI50: 6.61 µM
[26]
  GI50: 2.32 µM
[27]
  GI50: 5.25 µM
[28]
  GI50: 3.35 µM
[29]
  GI50: 8.2 µM
[30]
  Activity: 26.18%
[31]
  GI50: 13.4 µM
[32]
  GI50: 2.56 µM
[33]
  GI50: 13.9 µM
[34]
  GI50: 6.08 µM
[35]
  GI50: 3.45 µM
[36]
  GI50: 4.11 µM
[37]
  Activity: 16%
[38]
  GI50: 4.97 µM
[39]
  GI50: 3.38 µM
[40]
  GI50: 3.96 µM
[41]
  GI50: 2.7 µM
[42]
  GI50: 5.15 µM
[43]
  Activity: 57.66%
[44]
  GI50: 5.85 µM
[45]
  GI50: 3.48 µM
[46]
  Activity: 14%
[47]
  Activity: 54.5%
[48]
  GI50: 2.25 µM
[49]
  GI50: 4.77 µM
[50]
  GI50: 3.18 µM
[51]
  GI50: 4.57 µM
[52]
  Activity: 20.5%
[53]
  GI50: 2.85 µM
[54]
  GI50: 2.03 µM
[55]
  GI50: 4.53 µM
[56]
  GI50: 2.35 µM
[57]
  Activity: 2.16%
[58]
  GI50: 3.72 µM
[59]
  GI50: 5.54 µM
[60]
  GI50: 2.96 µM
[61]
  GI50: 5.19 µM

## COc1cc(/C=C/C(=O)c2cccc(-n3cc(-c4ccc(Cl)cc4)[nH]c3=O)c2)cc(OC)c1OC
[1]
  GI50: inactive
[2]
  GI50: 5.96 µM
[3]
  GI50: 1.72 µM
[4]
  GI50: inactive
[5]
  GI50: inactive
[6]
  GI50: 16.1 µM
[7]
  GI50: 3.92 µM
[8]
  GI50: 3.85 µM
[9]
  GI50: inactive
[10]
  GI50: inactive
[11]
  GI50: 4.36 µM
[12]
  GI50: 1.75 µM
[13]
  GI50: 1.39 µM
[14]
  GI50: 2 µM
[15]
  GI50: 3.74 µM
[16]
  GI50: 6.65 µM
[17]
  GI50: 7.17 µM
[18]
  GI50: 6.46 µM
[19]
  GI50: 5.07 µM
[20]
  GI50: 8.7 µM
[21]
  GI50: 17.4 µM
[22]
  GI50: 18.1 µM
[23]
  GI50: 5.45 µM
[24]
  Activity: 27%
[25]
  GI50: 7.38 µM
[26]
  GI50: 2.46 µM
[27]
  GI50: 13.8 µM
[28]
  GI50: 3.63 µM
[29]
  GI50: 12.9 µM
[30]
  Activity: 13.92%
[31]
  GI50: inactive
[32]
  GI50: 2.36 µM
[33]
  GI50: 24.3 µM
[34]
  GI50: 11.4 µM
[35]
  GI50: 2.12 µM
[36]
  GI50: 5.14 µM
[37]
  Activity: 17%
[38]
  GI50: 3.85 µM
[39]
  GI50: 3.11 µM
[40]
  GI50: 8.88 µM
[41]
  GI50: 2.4 µM
[42]
  GI50: inactive
[43]
  Activity: 67.68%
[44]
  GI50: 3.22 µM
[45]
  GI50: 4.1 µM
[46]
  Activity: 13.91%
[47]
  Activity: 44%
[48]
  GI50: 3.49 µM
[49]
  GI50: 31.4 µM
[50]
  GI50: 1.74 µM
[51]
  GI50: 12.3 µM
[52]
  Activity: 12%
[53]
  GI50: 3.56 µM
[54]
  GI50: 10.9 µM
[55]
  GI50: 2.14 µM
[56]
  GI50: 3.69 µM
[57]
  Activity: 4.49%
[58]
  GI50: 30.2 µM
[59]
  GI50: 3.44 µM
[60]
  GI50: inactive
[61]
  GI50: 7.03 µM
